Assay type in all cases: ADME, organism-based
The nature of data set [1]: Half life in Wistar rat at 3 mg/kg, iv and 10 mg/kg, po. As to conditions: in vivo.
Data set [2] can be described thus: Volume of distribution at steady state in Wistar rat at 3 mg/kg, iv and 10 mg/kg, po. As to conditions: in vivo, read-out: Vdss.
The nature of data set [3]: Clearance in Wistar rat at 3 mg/kg, iv and 10 mg/kg, po. As to conditions: in vivo.
Data set [4] is described as follows: Bioavailability in Wistar rat at 3 mg/kg, iv and 10 mg/kg, po. As to conditions: in vivo. In outline:
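Male Han Wistar rats. The iv dose was given as a DMA/PEG/saline (40/40/20) solution and the po dose as a 0.1% HPMC suspension.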

For the compound `COc1cncc(NC(=O)c2cc(NC(=O)c3cccc(C(C)(C)C#N)c3)ccc2C)c1`, the half-life in data set [1] was 30 min. Further, in data set [2], the Vd stood at 1.7 L/kg. In addition, the clearance in data set [3] stood at 56 mL/min/kg.

Regarding `CNc1ccc(NC(=O)c2cc(NC(=O)c3cccc(C(C)(C)C#N)c3)ccc2C)cn1`, in data set [1], the half-life was 36 min. Moreover, the Vd in data set [2] amounted to 1.7 L/kg. Moreover, in data set [3], the clearance was found to be 53.5 mL/min/kg. The compound also came in with a bioavailability in data set [4] of 15%.

Turning to `Cc1ccc(NC(=O)c2cccc(C(C)(C)C#N)c2)cc1C(=O)Nc1cncc(Cl)c1`, the half-life in data set [1] was 54 min. Moreover, the Vd in data set [2] amounted to 3.1 L/kg. The compound also came in with a clearance in data set [3] of 60 mL/min/kg. Further, in data set [4], the bioavailability came to 45%.

`Cc1ccc(NC(=O)c2cccc(C(C)(C)C#N)c2)cc1C(=O)Nc1cnc(N)c(Cl)c1` gave a half-life in data set [1] of 60 min. In data set [2], the Vd was 0.8 L/kg. Moreover, the clearance in data set [3] was 9.5 mL/min/kg. Further, in data set [4], the bioavailability stood at 30%.

In the case of `Nc1ncc(NC(=O)c2cc(NC(=O)c3cccc(C(F)(F)F)c3)ccc2Cl)cc1Cl`, the half-life in data set [1] was 84 min. Also, the Vd in data set [2] amounted to 1.2 L/kg. In data set [3], this compound displayed a clearance of 11 mL/min/kg. The bioavailability in data set [4] worked out at 96%.

`Cc1ccc(NC(=O)c2cccc(C(C)(C)C#N)c2)cc1C(=O)Nc1cccnc1` showed a half-life in data set [1] of 96 min. Further, the Vd in data set [2] worked out at 2.5 L/kg. For the same compound, in data set [3], the clearance turned out to be 42.5 mL/min/kg. The bioavailability in data set [4] came out at 17%.

In data set [1], `CC(=O)Nc1ccc(NC(=O)c2cc(NC(=O)c3cccc(C(C)(C)C#N)c3)ccc2C)cn1` showed a half-life of 42 min. Moreover, the Vd in data set [2] was found to be 2.7 L/kg. For the same compound, the clearance in data set [3] amounted to 64 mL/min/kg. In data set [4], this compound returned a bioavailability of 10%.

As for `Cc1ccc(NC(=O)c2cc(NC(=O)c3cccc(C(C)(C)C#N)c3)ccc2C)cn1`, in data set [1], the half-life is 48 min. In addition, in data set [2], the Vd amounted to 2.9 L/kg. Moreover, the clearance in data set [3] amounted to 47.5 mL/min/kg. This compound also gave a bioavailability in data set [4] of 73%.

In data set [1], `Cc1ccc(NC(=O)c2cccc(C(F)(F)F)c2)cc1C(=O)Nc1cnc(N)c(Cl)c1` gave a half-life of 96 min. The Vd in data set [2] was 1 L/kg. For the same compound, the clearance in data set [3] was found to be 8 mL/min/kg. In data set [4], this compound gave a bioavailability of 78%.

As to `Cc1ccc(NC(=O)c2cccc(C(C)(C)C#N)c2)cc1C(=O)Nc1ccc(N)nc1`, the half-life in data set [1] is 36 min. Moreover, in data set [2], the Vd stood at 2.3 L/kg. This compound also registered a clearance in data set [3] of 75.5 mL/min/kg.

In the case of `Cc1cncc(NC(=O)c2cc(NC(=O)c3cccc(C(C)(C)C#N)c3)ccc2C)c1`, in data set [1], the half-life was 48 min. In addition, the Vd in data set [2] is 1.4 L/kg. Moreover, the clearance in data set [3] is 32.5 mL/min/kg. The compound also came in with a bioavailability in data set [4] of 4%.

One may read the half-life as the time in which the quantity being followed falls by half. A higher half-life goes with slow decline. The bioavailability is the share of a dose that reaches the circulation, judged against a reference dose that is usually intravenous. Read a high bioavailability as much systemic uptake.

(Values after ChEMBL document CHEMBL1143270, “Identification of amidoheteroaryls as potent inhibitors of mutant (V600E) B-Raf kinase with in vivo activity” (Bioorg Med Chem Lett, 2009).)
